ChEMBL document CHEMBL1641427, “Arylsulfanyl pyrazolones block mutant SOD1-G93A aggregation. Potential application for the treatment of amyotrophic lateral sclerosis” (Bioorg Med Chem, 2011)
Values after ≈ are worked out from the molar mass of the structure shown.

Tests used:
[1] = Inhibition of SOD1 G93A mutant aggregation in rat PC12 cells by cytotoxicity protection assay; type: cell-based; conditions: PC-12
[2] = Half life in mouse microsome by LC-MS/MS analysis; type: ADME, microsomes; conditions: for t1/2: microsomes
[3] = Intrinsic clearance in mouse microsome by LC-MS/MS analysis; type: ADME; conditions: mouse microsomes
[4] = Intrinsic clearance in mouse microsome by LC-MS/MS analysis in presence of NADPH; type: ADME; conditions: mouse microsomes
Brain = experiment: Effect of compound on Tg6799 mouse brain weight at 1 mg/kg, ip after 10 mins; type: ADME, organism-based; design: dose 1 mg/kg, route intraperitoneal; conditions: in vivo
Mus musculus [5] = experiment: Brain area ratio in Tg6799 mouse at 1 mg/kg, ip after 10 mins by LC-MS/MS analysis; type: ADME, organism-based; design: dose 1 mg/kg, route intraperitoneal; conditions: in vivo
Outline: (§1)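 Female Tg6799 mice (B6/SJL background), n=3, given 1 mg/kg i.p. in 60% PBS/40% DMSO (100 μL per 10 g) and killed at 10 min. Plasma collected by centrifugation. Brain PBS-perfused via left ventricle, excised, weighed and homogenized in acetonitrile with internal standard. Analyte measured by LC-MS/MS as ratio to internal standard; plasma in μg/mL, brain in μg/g. Brain/plasma ratio computed after μM conversion assuming brain density 1 g/mL. Mean ± SD.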

Plasma (Homo sapiens) [6] = experiment: Ratio of AUC of compound to 4-ethylidene-1H-pyrazol-5(4H)-ones in human serum at 0.50 ug/ml plasma concentration
[7] = Drug level in Tg6799 mouse plasma at 1 mg/kg, ip after 10 mins by LC-MS/MS analysis; type: ADME, organism-based; design: dose 1 mg/kg, route intraperitoneal; conditions: read-out: Drug uptake; outline: as §1
[8] = Drug level in Tg6799 mouse brain measured per gram of tissue at 1 mg/kg, ip after 10 mins by LC-MS/MS analysis; type: ADME, organism-based; design: dose 1 mg/kg, route intraperitoneal; conditions: read-out: Drug uptake; outline: as §1
Plasma (Homo sapiens) [9] = experiment: Ratio of AUC of compound to 4-ethylidene-1H-pyrazol-5(4H)-ones in human serum at 0.10 ug/ml plasma concentration
Plasma (Homo sapiens) [10] = experiment: Ratio of AUC of compound to 4-ethylidene-1H-pyrazol-5(4H)-ones in human serum at 0.05 ug/ml plasma concentration
[11] = Ratio of AUC of compound to 4-ethylidene-1H-pyrazol-5(4H)-ones in pig brain at 0.50 ug/ml brain extract concentration; type: ADME, tissue-based, Sus scrofa; conditions: in vivo
Outline: (§2)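 Brain standards: analyte added to pig brain pieces (300–500 mg) with acetonitrile and internal standard at final 0.05, 0.10, 0.5 and 1.0 μg/mL (1 mL total). Homogenized, then 20 μL aliquot run by LC-MS/MS. Analyte/internal standard response taken. Triplicate.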

[12] = Ratio of AUC of compound to 4-ethylidene-1H-pyrazol-5(4H)-ones in pig brain at 0.05 ug/ml brain extract concentration; type: ADME, tissue-based, Sus scrofa; conditions: in vivo; outline: as §2
Mus musculus [13] = experiment: Plasma area ratio in Tg6799 mouse at 1 mg/kg, ip after 10 mins by LC-MS/MS analysis; type: ADME, organism-based; design: dose 1 mg/kg, route intraperitoneal; conditions: in vivo; outline: as §1
[14] = Ratio of drug level in brain to plasma in Tg6799 mouse at 1 mg/kg, ip after 10 mins by LC-MS/MS analysis; type: ADME, organism-based; design: dose 1 mg/kg, route intraperitoneal; outline: as §1
Plasma (Homo sapiens) [15] = experiment: Ratio of AUC of compound to 4-ethylidene-1H-pyrazol-5(4H)-ones in human serum at 0.01 ug/ml plasma concentration
[16] = Ratio of AUC of compound to 4-ethylidene-1H-pyrazol-5(4H)-ones in pig brain at 1 ug/ml brain extract concentration; type: ADME, tissue-based, Sus scrofa; conditions: in vivo; outline: as §2
[17] = Ratio of AUC of compound to 4-ethylidene-1H-pyrazol-5(4H)-ones in pig brain at 0.10 ug/ml brain extract concentration; type: ADME, tissue-based, Sus scrofa; conditions: in vivo; outline: as §2
[18] = (§3) Permeability from basolateral to apical side of human Caco2 cells after 2 hrs; type: ADME, cell-based, Caco-2; conditions: Caco-2
Outline: (§4)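 Caco-2 cells were seeded on collagen-coated inserts and differentiated for 3 weeks, fed every 2 days. The donor side received 50 μM compound in HBSS with 10 mM HEPES and 1.98 g/L glucose, apical at pH 6.5 and basolateral at pH 7.4, for 2 h. Apical 100 μM Lucifer yellow checked monolayer integrity (<1%/2 h). Papp = dQ/dt/(C0·A), and the ratio is Papp(B→A)/Papp(A→B).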

[19] = (§5) Permeability from apical to basolateral side of human Caco2 cells after 2 hrs; type: ADME, cell-based, Caco-2; conditions: Caco-2; outline: as §4
Caco-2 [20] = experiment: (§6) Ratio of permeability from basolateral to apical side to apical to basolateral side in human Caco2 cells; type: ADME, cell-based; outline: as §4
[21] = Aqueous solubility of the compound; type: physicochemical; conditions: buffer
Outline: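 DMSO stock 3-fold serially diluted at 100× final, then diluted into PBS to 1% DMSO final. Incubated 1 h at room temperature, inspected visually for precipitate and read at 450 nm. Solubility limit is the highest concentration neither cloudy nor above background absorbance (visual only for coloured compounds).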

Plasma = experiment: Half life of the compound in mouse plasma at 5 uM; type: ADME, cell-free
Outline: (§7)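 Samples taken at 15 s and at 10, 20, 40 and 60 min, precipitated with acetonitrile containing haloperidol internal standard, then LC-MS/MS. Plasma/PBS response ratio fitted to a first-order exponential (1/Y weighting); T1/2 = ln2/k. PBS half-life from its own exponential fit.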

[22] = Stability of the compound in PBS assessed as compound remaining after 60 mins; type: physicochemical; conditions: read-out: Stability; outline: as §7
Caco-2 [23] = experiment: as §3; type: ADME, cell-based; conditions: caco-2, 2 h; outline: as §4
Caco-2 [24] = experiment: as §5; type: ADME, cell-based; conditions: caco-2, 2 h; outline: as §4
[25] = as §6; type: ADME, cell-based; conditions: Caco-2; outline: as §4
[26] = Half life in human microsome by LC-MS/MS analysis; type: ADME; conditions: microsomes

Row | SMILES | EC50 [1] | other results
1 | O=c1cc(CSc2ccc(F)cc2)[nH][nH]1 | 3.44 µM | 
2 | O=c1cc(CSc2ccccn2)[nH][nH]1 | 46 µM | 
3 | O=c1cc(CSc2ccc(-c3ccccc3)cc2)[nH][nH]1 | 4.06 µM | 
4 | O=c1cc(CSc2ccccc2)[nH][nH]1 | 10.1 µM | 
5 | Cc1ccc(SCC2=NN(c3ccccc3)C(=O)/C2=C\c2ccc(-c3cccc(C(F)(F)F)c3)o2)cc1 | 4.1 µM | 
6 | Cc1nnc(SCc2cc(=O)n(-c3nc4ccccc4s3)[nH]2)s1 | 44 µM | 
7 | COc1ccc(SCc2cc(=O)[nH][nH]2)cc1 | 1.81 µM | 
8 | Cc1cc(C)nc(-n2[nH]c(CSc3nnc(C)s3)cc2=O)n1 | 6.7 µM | 
9 | O=c1cc(CSc2cc(Cl)cc(Cl)c2)[nH][nH]1 | 0.17 µM | 
10 | Cc1ccc(SCC2=NN(c3ccccc3)C(=O)/C2=C\C2=NCN=C2c2ccccc2)cc1 | 10 µM | 
11 | O=c1cc(CSc2ccc(Br)cc2)[nH][nH]1 | 1.8 µM | 
12 | Cc1ccc(SCc2cc(=O)n(-c3nc(C)cc(C)n3)[nH]2)cc1 | 3.5 µM | 
13 | Cn1[nH]c(CSc2ccc(Cl)cc2)cc1=O | 5.4 µM | 
14 | O=c1cc(CSc2ccc(Cl)cc2)[nH]n1-c1ccccc1 | 3.46 µM | 
15 | O=c1cc(CSc2ccc(Cl)cc2Cl)[nH][nH]1 | 1.15 µM | 
16 | Cc1cc(SCC2=NNC(=O)/C2=C\N(C)C)c(Cl)cc1Cl | 0.9 µM | half-life ([2]; mouse microsomes): 4 min; CLint scaled [3]: 135 mL/min/kg; CLint scaled [4]: 924 mL/min/kg
17 | Cc1cc(SCc2cc(=O)[nH][nH]2)c(C)cc1Cl | 0.4 µM | Activity (Brain): 0.399 g; Ratio (Mus musculus [5]): 0; t1/2 [2]: 15 min; CLint scaled [3]: 63 mL/min/kg; Ratio AUC (Plasma (Homo sapiens) [6]): 1.58; concentration at 10 min [7]: 1960 ng/mL; concentration at 10 min [8]: 360 ng/g; Ratio AUC (Plasma (Homo sapiens) [9]): 0.637; Ratio AUC (Plasma (Homo sapiens) [10]): 0.304; Ratio AUC [11]: 1.11; CLint scaled [4]: 242 mL/min/kg; Ratio AUC [12]: 0.148; Ratio (Mus musculus [13]): 0; Ratio [14]: 0.19; Ratio AUC (Plasma (Homo sapiens) [15]): 0.068; Ratio AUC [16]: 2.48; Ratio AUC [17]: 0.268

Row | SMILES | EC50 [1] | other results
18 | O=c1cc(CSc2cccc(Cl)c2)[nH][nH]1 | 1.11 µM | 
19 | O=c1cc(CSc2ccc(Cl)cc2)[nH][nH]1 | 1.93 µM | 
20 | Cc1cc(SCC2=NNC(=O)/C2=C\N(C)C)c(C)cc1Cl | 5.3 µM | 
21 | CNC(=C[N+](=O)[O-])NCCSCc1ccc(CN(C)C)o1 [RANITIDINE] |  | Papp B→A at 2 h [18]: 0.6 ×10⁻⁶ cm/s; Papp A→B at 2 h [19]: 0.6 ×10⁻⁶ cm/s; Ratio (Caco-2 [20]): 1
22 | O=c1cc(CSc2c(Cl)cccc2Cl)[nH][nH]1 | 0.95 µM | 
23 | O=c1cc(CSc2ccccc2Cl)[nH][nH]1 | 3.05 µM | 
24 | Cc1ccc(SCc2cc(=O)[nH][nH]2)cc1 | 2 µM | 
25 | Cc1nnc(SCc2cc(=O)[nH][nH]2)s1 | 16 µM | 
26 | O=C1ON=C(CSc2ccccc2)/C1=C/c1ccccc1 | 165 µM | 
27 | O=c1cc(CSc2ccc(Cl)c(Cl)c2)[nH][nH]1 | 1.89 µM | 
28 | O=C1NN=C(CSc2ccccc2)/C1=C/c1ccccc1 | > 32 µM | 
29 | O=c1cc(CSc2nnnn2-c2ccccc2)[nH]n1-c1ccccc1 | 6.6 µM | 
30 | CC(=O)CC(c1ccccc1)c1c(O)c2ccccc2oc1=O (centres undefined) [WARFARIN] |  | CLint scaled [3]: 6 mL/min/kg
31 | Cc1cc(SCc2cc(=O)[nH][nH]2)c(Cl)cc1Cl | 0.55 µM | solubility [21]: 56 µM (≈ 16.2 µg/mL); t1/2 (Plasma): 16 min; remaining at 1 h [22]: 100%; t1/2 [2]: 13 min; Papp (Caco-2 [23]): 0.46 ×10⁻⁶ cm/s; Papp (Caco-2 [24]): 4.7 ×10⁻⁶ cm/s; efflux ratio [25]: 0.1; t1/2 [26]: 39 min
32 | CC(C)(C)c1ccc(SCc2cc(=O)[nH][nH]2)cc1 | 2.31 µM | 
33 | O=C1/C(=C\c2ccc(-c3cccc(C(F)(F)F)c3)o2)C(CSc2ccccc2)=NN1c1ccccc1 | 35 µM | 
34 | O=c1cc(CSc2ccc([N+](=O)[O-])cc2)[nH][nH]1 | 2.4 µM | 
